An excerpt weighted towards active compounds, which were near 2.6% of everything screened.
ERAP1 inh: blocks human ERAP1 aminopeptidase activity | AID 652197 | recombinant ERAP1, Leu-AMC fluorescence, 60 min | Q9NZ08 | 0.15% of 340,000 active | inhibition, % at 10.7 µM;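 active = mean replicate inhibition of at least 30%, or all replicates individually reaching that 30% level; inactive = mean below 30% and not every replicate reaching it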
INS-1E GSIS act: primary screen for activators of insulin secretion dependent on glucose, INS-1E cells, GLuc reporter luminescence. activation, % at 16.6 µM. INS-1E GLuc reporter insulin secretion, 2-3 h. 0.61% of 370,000 active;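 active = lowest replicate activation of at least 40%, so every replicate reaches that level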
miR-122 sensor: inhibitors of miR-122 in Huh7 cells. Huh7 miR-122 Renilla luciferase sensor, 48 h; neutral wells = 0, positive control = 100. activation (reporter increase), % at 12.5 µM. 0.3% of 340,000 active. AID 602342;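 active = mean replicate activation score at least 90 and every replicate individually at or above 90; inconclusive = only one of the two criteria met; inactive = neither criterion met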;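 also: higher luciferase means less miR-122 activity so hits act as miR-122 inhibitors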
DENV2 CPE: DENV2-induced cell death inhibition | CPE inhibition, % at 9.99 µM | 1.7% of 350,000 active | DENV2-infected cells, cytopathic effect rescue, plate reader | AID 651640; in the data active = CPE inhibition above about 20%, passing the limit was not always enough; inconclusive = no clear call, values can overlap the other calls; tested in BHK-21 cells
F508del corr: correctors of CFTR F508del function in bronchial epithelial cells | CFBE cells, YFP halide quenching; stimulated with forskolin plus potentiator P3; % fluorescence drop versus neutral controls | activity (quench increase), % at 7.58 µM | 0.36% of 350,000 active | AID 720511;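 active = mean added fluorescence quench of at least 8% versus neutral control, with both replicates also reaching 8%; inconclusive = only one of the mean or replicate conditions met; inactive = mean below 8% and not both replicates reaching 8%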;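 also: cells transiently co-express mutant CFTR-F508del with the halide-sensitive YFP; corrector assay measuring rescue of mutant channel to the surface after 24 h compound exposure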
E-sel inducer: E-selectin induction on HUVECs | P16581 | HUVEC E-selectin immunofluorescence imaging; normalized: neutral wells 0, TNF-alpha wells 100 | activation, % at 7.58 µM | AID 686992 | 0.37% of 260,000 active;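 active = mean E-selectin-positive cell signal at least 10% of the positive control, reached in at least 60% of replicates, without over 20% cell loss; inconclusive = no rule given, readout overlaps actives, possibly toxicity-flagged; inactive = the rest, including those meeting only one limit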
Target sequence (P16581 whole entry, looked up): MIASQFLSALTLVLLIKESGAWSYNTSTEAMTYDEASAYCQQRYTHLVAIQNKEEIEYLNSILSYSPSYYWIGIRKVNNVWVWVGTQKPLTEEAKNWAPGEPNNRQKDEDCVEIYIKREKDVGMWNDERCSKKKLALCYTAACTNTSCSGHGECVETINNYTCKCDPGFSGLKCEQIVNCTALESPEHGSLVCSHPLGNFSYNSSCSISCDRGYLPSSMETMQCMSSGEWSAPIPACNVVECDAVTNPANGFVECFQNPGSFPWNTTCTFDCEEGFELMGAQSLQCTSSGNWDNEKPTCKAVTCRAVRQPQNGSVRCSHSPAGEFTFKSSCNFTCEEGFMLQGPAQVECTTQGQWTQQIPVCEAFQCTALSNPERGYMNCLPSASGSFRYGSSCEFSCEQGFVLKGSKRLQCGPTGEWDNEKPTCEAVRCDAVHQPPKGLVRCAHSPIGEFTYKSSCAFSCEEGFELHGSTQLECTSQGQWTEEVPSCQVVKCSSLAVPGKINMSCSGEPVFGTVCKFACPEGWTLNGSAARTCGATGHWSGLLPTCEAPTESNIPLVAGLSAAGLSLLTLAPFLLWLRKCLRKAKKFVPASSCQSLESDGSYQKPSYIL
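Assay system: HUVEC primary endothelial cells. Input: 3,000 HUVEC seeded per well. Doses: one compound dose added by pin transfer. Read-out basis: % PE-positive cells. Benchmarks: TNF-alpha high, DMSO low. Detection: immunofluorescence imaging. Buffer or medium: EGM-2, gelatin.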
Numbers stand for hits; - = inactive; ? = inconclusive; . = not tested or not shown.

SMILES	ERAP1 inh	INS-1E GSIS act	miR-122 sensor	DENV2 CPE	F508del corr	E-sel inducer
COc1ccc(CCNC(=O)CCC(=O)c2cccs2)cc1OC	-	102.7	-	-	-	-
Cc1ccc(CN2CCSc3ccc(C(=O)NCc4cccnc4)cc32)cc1	.	-	155.4	.	.	.
COc1ccc(N2CCN(Cc3nc4c(c(=O)[nH]c(=O)n4C)n3Cc3cccc(Cl)c3)CC2)cc1	-	-	-	98	-	-
CC(C)C[C@H](NC(=O)c1nc[nH]c1C(=O)N1CCC(C)CC1)C(=O)OC(C)(C)C	.	-	-	82	-	-
CSc1ccc(S(=O)(=O)NC2CC3CCC2C3)cc1 (stereo not drawn)	-	-	104	37	-	.
CCCCC/C=C\C/C=C\C/C=C\CCCCC(=O)O	-	.	-	-	9.0	-
COC(=O)c1c(CC[C@@H](CO)NC(=O)N[C@H](Cn2cc(-c3cncn3C)nn2)C(C)C)oc(C(C)=O)c1C(=O)OC	-	.	.	-	-	.
CN1CCN(C(=O)C[C@H]2CC[C@@H]3[C@H](COC[C@@H](O)CN3Cc3cccc(F)c3)O2)CC1	-	-	-	-	-	-
CCOC(=O)Cn1c(=NC(=O)c2sc3ccccc3c2Cl)sc2cc(S(N)(=O)=O)ccc21	.	70.7	-	.	.	.
COc1ccc(NC(=O)N(C)C[C@@H]2Oc3ccc(NC(=O)Cc4ccccc4)cc3CC(=O)N([C@H](C)CO)C[C@H]2C)cc1	-	-	-	-	-	336
CN(C)CC(=O)N1[C@H](CO)[C@H](c2ccccc2)C12CN(CCC(F)(F)F)C2	-	-	.	21	-	-
C[C@@H]1CN([C@@H](C)CO)C(=O)c2cc(NC(=O)Nc3cccc4ccccc34)ccc2O[C@@H](C)CCCCO[C@@H]1CN(C)C(=O)C1CCCCC1	-	-	-	-	-	-
Cc1noc(C)c1NC(=O)N(C)C[C@@H]1Oc2ccc(NC(=O)c3ccncc3)cc2C(=O)N([C@H](C)CO)C[C@H]1C	-	-	-	-	-	353.8
CO[C@H]1CN(C)C(=O)c2ccc(NS(=O)(=O)c3ccc(-c4ccccc4)cc3)cc2OC[C@@H](C)NC[C@H]1C	-	-	.	-	-	-
CC(C)CNC(=O)C(=O)Nc1ccc2c(c1)N(S(=O)(=O)c1cccs1)CCC2	-	-	-	-	-	-
C[C@@H]1CN([C@H](C)CO)C(=O)Cc2cc(NC(=O)CCC(F)(F)F)ccc2O[C@H]1CN(C)C(=O)Nc1cccc2ccccc12	-	-	-	-	-	-
CCOc1ncccc1C(=O)Nc1ncc(C)s1	-	110	.	-	-	-
O=S(=O)(Nc1cc(Sc2ncn[nH]2)c(O)c2ccccc12)c1ccccc1	56	-	-	-	-	.
COc1cccc(/C=C/C(=O)NCCc2ccc(OC)c(OC)c2)c1	-	.	.	99.5	-	.
CCCN(CCC)c1nc(-c2ccccn2)nc2ccccc12	-	-	-	-	-	-
C[C@H]1CN([C@@H](C)CO)C(=O)c2cc(NC(=O)Nc3ccc4c(c3)OCO4)ccc2O[C@H]1CN(C)Cc1ccccc1	-	-	-	-	-	-
Cc1ccc(NC(=S)NCC23C=CC(O2)C2C(=O)N(c4ccc(C)cc4)C(=O)C23)cc1 (stereo not drawn)	-	.	-	49	-	-
CC1=NN(c2ccccc2)C(=O)C1N=Nc1cccc(O)c1 (stereo not drawn)	-	-	-	-	19.1	.
O=C(Nc1ccccc1)N1C[C@H]2[C@@H](c3ccccc31)[C@H](CO)N2C(=O)c1ccccc1F	-	-	-	-	-	-
COc1ccc(S(=O)(=O)N2CCc3ccccc32)cc1C(=O)Nc1cccnc1	-	50	-	-	-	.
CNC[C@@H]1OCCCC[C@H](C)Oc2ccc(NC(=O)Nc3c(C)noc3C)cc2C(=O)N([C@H](C)CO)C[C@H]1C	.	-	-	.	-	-
C[C@H](CO)N1C[C@H](C)[C@H](CN(C)C(=O)NC2CCCCC2)Oc2cc(C#Cc3ccc(F)cc3)ccc2S1(=O)=O	-	-	-	-	8.2	-
O=C(Nc1ccc(OC(F)F)c(Cl)c1)C(c1ccccc1)c1ccccc1	-	-	.	-	-	-
O=S(=O)(c1ccc(Cl)nc1)N1CCCc2ccccc21	.	-	.	.	.	.
O=C(c1ccco1)N1CCCC(N2CCN(c3ccccc3F)CC2)C1 (stereo not drawn)	-	-	-	-	-	-

Screening data from PubChem.
